Assay results taken from ChEMBL document CHEMBL1140445, “Design, synthesis, and preliminary pharmacological evaluation of a set of small molecules that directly activate gi proteins” (J Med Chem, 2005).

Tests used:
Format in all cases: functional
[1] = target: T1, Guanine nucleotide-binding protein G(o) subunit alpha (Homo sapiens, UniProt P09471); experiment: Concentration required to stimulate binding of [35S]GTP-gamma-S, with G alpha o1
Method in brief: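 Gαo: His-tagged recombinant subunit from E. coli BL21/DE3, IMAC-purified. 3 pmol, native or vesicle-reconstituted, incubated 30 min at 20 °C with 0.1 μM [35S]GTPγS in Hepes-NaOH/EDTA/DTT/100 μM MgSO4 mix. The reaction was stopped with ice-cold Tris/MgCl2/NaCl buffer, filtered on cellulose nitrate and washed. EC50 was derived from eight concentrations spanning 1×10^-7 to 1×10^-4 M.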
Target sequence in this assay (P09471 whole entry): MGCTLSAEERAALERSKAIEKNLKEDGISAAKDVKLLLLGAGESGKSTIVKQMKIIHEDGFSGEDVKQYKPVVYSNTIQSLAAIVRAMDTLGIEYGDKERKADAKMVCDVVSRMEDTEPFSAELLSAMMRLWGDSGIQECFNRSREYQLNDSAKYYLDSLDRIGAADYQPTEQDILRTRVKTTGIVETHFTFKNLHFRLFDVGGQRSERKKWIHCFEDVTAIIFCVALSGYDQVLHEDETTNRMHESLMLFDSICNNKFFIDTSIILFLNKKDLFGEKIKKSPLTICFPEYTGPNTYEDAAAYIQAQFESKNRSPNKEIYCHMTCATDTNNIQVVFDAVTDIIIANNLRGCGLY

[2] = target: T2, Guanine nucleotide-binding protein G(i) subunit alpha-1 (Homo sapiens, UniProt P63096); experiment: Percent stimulation of [35S]GTP-gamma-S, binding to G alpha i1 at 5E-5 M of basal for 30 minutes
T2 sequence (P63096 whole entry): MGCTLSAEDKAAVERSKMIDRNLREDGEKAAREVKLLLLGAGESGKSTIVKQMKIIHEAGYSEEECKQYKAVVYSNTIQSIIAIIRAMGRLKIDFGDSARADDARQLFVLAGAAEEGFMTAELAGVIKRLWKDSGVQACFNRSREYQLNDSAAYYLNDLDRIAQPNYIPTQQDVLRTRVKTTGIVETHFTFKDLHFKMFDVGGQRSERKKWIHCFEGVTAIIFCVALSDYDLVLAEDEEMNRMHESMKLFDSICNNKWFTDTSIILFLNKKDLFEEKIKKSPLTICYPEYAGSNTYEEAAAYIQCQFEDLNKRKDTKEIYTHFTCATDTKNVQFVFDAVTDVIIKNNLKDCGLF
Method in brief: (§1)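 Recombinant His-tagged Gαi subunit (3 pmol, native or in lipid vesicles) was incubated with compound at 5×10^-5 M and 0.1 μM [35S]GTPγS, 30 min at 30 °C, in 50 mM Hepes-NaOH, 1 mM EDTA, 1 mM DTT, 100 μM MgSO4. Filter-bound GTPγS after ice-cold stop and cellulose-nitrate filtration is expressed as percent of basal.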

[3] = target: T2, Guanine nucleotide-binding protein G(i) subunit alpha-1; experiment: Concentration required to stimulate binding of [35S]GTP-gamma-S, with G alpha i1
Method in brief: (§2)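 His-tagged recombinant Gαi subunits were expressed in E. coli BL21/DE3 and purified by IMAC. 3 pmol of subunit, native or in lipid vesicles, was incubated 30 min at 30 °C with 0.1 μM [35S]GTPγS in 50 mM Hepes-NaOH, 1 mM EDTA, 1 mM DTT and 100 μM MgSO4. The reaction was stopped with ice-cold buffer and filtered on cellulose nitrate. EC50 came from 1×10^-7 to 1×10^-4 M (eight concentrations).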

[4] = target: T3, Guanine nucleotide-binding protein G(i) subunit alpha-3 (Homo sapiens, UniProt P08754); experiment: Percent stimulation of [35S]GTP-gamma-S, binding to G alpha i3 at 5E-5 M of basal for 30 minutes; method in brief: as §1
T3 sequence (P08754 whole entry): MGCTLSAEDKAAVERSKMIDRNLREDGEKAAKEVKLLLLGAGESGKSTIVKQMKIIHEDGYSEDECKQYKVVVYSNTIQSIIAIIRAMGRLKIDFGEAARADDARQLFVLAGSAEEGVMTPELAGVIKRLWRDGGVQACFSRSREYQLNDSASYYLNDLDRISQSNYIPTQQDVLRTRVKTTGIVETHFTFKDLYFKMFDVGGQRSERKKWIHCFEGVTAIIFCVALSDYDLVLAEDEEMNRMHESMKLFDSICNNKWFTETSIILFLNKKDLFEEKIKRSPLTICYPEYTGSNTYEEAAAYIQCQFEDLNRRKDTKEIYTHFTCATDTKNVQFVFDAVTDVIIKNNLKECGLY

[5] = target: T1, Guanine nucleotide-binding protein G(o) subunit alpha; experiment: Percent stimulation of [35S]GTP-gamma-S, binding to G alpha o1 at 5E-5 M of basal for 30 minutes
Method in brief: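 With Gαo (3 pmol recombinant His-tagged subunit, native or vesicle-reconstituted), binding of 0.1 μM [35S]GTPγS was measured during 30 min at 20 °C with compound at 5×10^-5 M, in Hepes-NaOH buffer with EDTA, DTT and 100 μM MgSO4. Samples were filtered on cellulose nitrate, and the value is percent of basal binding.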
Target sequence in this assay (P09471 2-354 limits assumed): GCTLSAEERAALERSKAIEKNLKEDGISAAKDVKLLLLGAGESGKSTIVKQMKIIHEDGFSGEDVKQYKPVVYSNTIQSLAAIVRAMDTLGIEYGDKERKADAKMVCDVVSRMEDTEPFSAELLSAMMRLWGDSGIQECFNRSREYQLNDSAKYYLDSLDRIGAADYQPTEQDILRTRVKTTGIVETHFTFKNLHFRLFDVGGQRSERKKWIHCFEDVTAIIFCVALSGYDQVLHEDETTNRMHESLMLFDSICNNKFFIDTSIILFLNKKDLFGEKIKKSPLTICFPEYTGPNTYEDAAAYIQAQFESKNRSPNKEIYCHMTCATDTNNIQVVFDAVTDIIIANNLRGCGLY

[6] = target: T3, Guanine nucleotide-binding protein G(i) subunit alpha-3; experiment: Concentration required to stimulate binding of [35S]GTP-gamma-S, with G alpha i3; method in brief: as §2
[7] = target: T3, Guanine nucleotide-binding protein G(i) subunit alpha-3; experiment: Percent stimulation of [35S]GTP-gamma-S, binding to G alpha i3 at 3E-5 M of basal for 30 minutes

SMILES	EC50 [1]	Stimulation [2]	EC50 [3]	Stimulation [4]	Stimulation [5]	EC50 [6]	Stimulation [7]
CCCCCCCCCCCCC(=O)N1CCC(C2CCNCC2)CC1	18.1 µM	950%	17.6 µM	1180%	1500%	12.1 µM	
CCCCCCCCCCCCCCC[N+]1(C)CCC(C2CCNCC2)CC1 (stereo not given)	10.1 µM	1580%	14.7 µM	1630%	2090%	16 µM	
CCCCCCCCCCCCCCC(=O)N1CCC(C2CCNCC2)CC1	5.6 µM	1540%	8.6 µM	1560%	2390%	9.3 µM	
CCCCCCCCCCCCCCC(=O)N1CCC(CCC2CCNCC2)CC1	6.1 µM	845%	6.6 µM	1090%	724%	6.3 µM	
CCCCCCCCCCCCNC(=O)C(N)CCCCN (stereo not given)	28.8 µM	900%	47.9 µM	1030%	2510%	43.9 µM	
CCCCCCCCCCCCCCC(=O)N1CCN(N)CC1	374 µM	173%	28.6 µM	211%	194%	24.6 µM	
CCCCCCCCCCCCCCCN1CCC(NC2CCNCC2)CC1	13.5 µM	1540%	32.4 µM	2280%	3040%	14.4 µM	
CCCCCCCCCCCCCCCCCN1CCC(C2CCN(C)CC2)CC1		81%		97%	99%		
COc1ccccc1CN1CCC(C2CCNCC2)CC1		60%		391%	129%	38.8 µM	
CCCCCCCCCCCCCN1CCC(C2CCN(C)CC2)CC1	19.3 µM	704%	18.7 µM	435%	420%	18.9 µM	
CCCCCCCCCCCCCCCN1CCC(CCC2CCNCC2)CC1	10.5 µM	2460%	451 µM	2400%	5010%	8050 µM	
CCCCCCCCCCCCCCC(=O)N1CCC(N)CC1	25.8 µM	1050%	25.5 µM	1070%	1280%	25.1 µM	
CCCCCCCCCCCCCCCN1CCN(N)CC1	3.7 µM	2330%	6.5 µM	2820%	2870%	6.5 µM	
CCCCCCCCCCCCCCC(=O)N1CCC(CCC2CCN(C)CC2)CC1	12.5 µM	577%	20.1 µM	815%	742%	6.1 µM	
CCCCCCCCCCCCCCCNCC1CCN(CCN)CC1	24.3 µM	825%	17.8 µM	815%	942%	23 µM	

Continued, values first:

EC50 [1]	Stimulation [2]	EC50 [3]	Stimulation [4]	Stimulation [5]	EC50 [6]	Stimulation [7]	SMILES
25.5 µM	1480%	36.4 µM	2000%	2350%	18.8 µM		CCCCCCCCCCCCCNC1CCNCC1
13.4 µM	5690%	35.7 µM	5660%	3480%	41.5 µM		CCCCCCCCCCCCCCCCCN1CCC(C2CCNCC2)CC1
22.6 µM	612%	25.4 µM	424%	920%	24.4 µM		CCCCCCCCCCCCCCCCC(=O)N1CCC(C2CCNCC2)CC1
6.2 µM	1510%	19.1 µM	1640%	1810%	18.7 µM		CCCCCCCCCCCCCCCN1CCC(C2CCNCC2)CC1
	84%		75%	126%			CCCCCCCCCCCCC(=O)N1CCC(C2CCN(C)CC2)CC1
22.7 µM	1270%	50.2 µM	1290%	1370%	34.3 µM		CCCCCCCCCCCCCCC(=O)NC1CCNCC1
27.1 µM	755%	21.1 µM	406%	913%	21.2 µM		CCCCCCCCCCCCCN1CCC(C2CCNCC2)CC1
8.2 µM	973%	6.4 µM	986%	2270%	5.9 µM		CCCCCCCCCCCCCCCNC(=O)C1CCNCC1
23.4 µM	2320%	38.5 µM	3690%	4640%	24.9 µM		CCCCCCCCCCCCCCC(=O)NN1CCNCC1
	97%		80%	93%			CCCCCCCCCCCCCCCN1CCC(C2CCN(C)CC2)CC1
	86%		102%	132%			CCCCCCCCCCCCCCCN1CCC(CCC2CCN(C)CC2)CC1
6.1 µM	5060%	15.9 µM		5580%	19 µM	5720%	CCCCCCCCCCCCCCCNN1CCNCC1
23 µM	3350%	22.1 µM	3780%	6890%	27.6 µM		CCCCCCCCCCCCCCCN1CCC(N)CC1
13.3 µM	3370%	11.8 µM	3440%	3830%	11.2 µM		CCCCCCCCCCCCCCCNC1CCNCC1
12.4 µM	2460%	10.6 µM	1930%	4160%	11.4 µM		CCCCCCCCCCCCCCCNCC1CCNCC1
34.9 µM	392%	6 µM	265%	531%	17.9 µM		CCCCCCCCCCCCCCC(=O)N1CCC(C2CCN(C)CC2)CC1
16.9 µM	2630%	18.4 µM	2720%	3350%	19 µM		CCCCCCCCCCCCCCCNC(=O)C1CCN(CCN)CC1
21.4 µM	232%	23 µM	181%	472%	23.3 µM		CCCCCCCCCCCCCCCCC(=O)N1CCC(C2CCN(C)CC2)CC1
5.5 µM	3290%	8.6 µM	3240%	3600%	9.3 µM		CCCCCCCCCCCCCCCNC(=O)C1CCN(CCNC=O)CC1
